Measured values: ChEMBL document CHEMBL1687903, “Claurailas A-D, cytotoxic carbazole alkaloids from the roots of Clausena harmandiana” (J Nat Prod, 2011)

Legend:
KB = experiment: Cytotoxicity against human KB cells by resazurin microplate assay; format: functional, cell-based
Procedure, shortened: (§1)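 Resazurin microplate assay (REMA) on human epidermoid carcinoma KB and human small cell lung cancer NCI-H187 lines, with ellipticine as reference substance. Activity reported as IC50 in μM.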

NCI-H187 = experiment: Cytotoxicity against human NCI-H187 by resazurin microplate assay; format: functional, cell-based; procedure, shortened: as §1
Vero = experiment: Cytotoxicity against african green monkey Vero cells by green fluorescent protein microplate assay; format: cell-based; conditions: Chlorocebus sabaeus
Procedure, shortened: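 Green fluorescent protein-based assay on Vero cells (African green monkey kidney), used as the normal-cell counterscreen, with ellipticine as reference substance. Activity reported as IC50 in μM.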

Compound	IC50 (KB) [µM]	IC50 (NCI-H187) [µM]	IC50 (Vero) [µM]
COc1ccc2c(c1)[nH]c1c(O)cc(C=O)cc12	10.7	10.4	180
COc1ccc2c(c1)[nH]c1c(CC=C(C)C)c(O)c(C=O)cc12	2.75	1.68	> 200
CC(C)=CCc1c(O)c(C=O)cc2c1[nH]c1cc(O)ccc12 [7-HYDROXYHEPTAPHYLLINE]	27.9	14.6	41.2
COc1ccc2c(c1)[nH]c1c(OC)cc(C=O)cc12 [CLAURAILAS A]	> 200	13.5	> 200
Cc1cc2c([nH]c3c(O)cccc32)c2c1OC(C)(C)C=C2 [CLAURAILAS B]	> 200	> 200	> 200
COC(=O)c1ccc2[nH]c3ccc4c(c3c2c1)C=CC(C)(C)O4 [CLAURAILAS C]	> 200	> 200	> 200
CC1(C)C=Cc2c(ccc3[nH]c4cc(O)c(C=O)cc4c23)O1 [CLAURAILAS D]	30.6	7.54	29.4
COC(=O)c1cc(O)c2[nH]c3ccccc3c2c1 [CLAUSINE E]	108	94.6	152
COc1ccc2c(c1)[nH]c1cc(OC)c(C(=O)O)cc12 [CLAUSINE K]	> 200	139	178
O=Cc1cc2c(cc1O)[nH]c1cc(O)ccc12 [CLAUSINE O]	59.6	74.7	64.6
C=CC(C)(C)c1c2c(c(OC)c3ccc(=O)oc13)C=CC(C)(C)O2 [DENTATIN]	114	45.4	> 200
Cc1c2ccncc2c(C)c2c1[nH]c1ccccc12 [ELLIPTECINE]	–	2.76	3.82
Cc1cc2c([nH]c3ccccc32)c2c1OC(C)(C)C=C2 [GRINIMIBINE]	7.02	22.4	> 200
CC(C)=CCc1c(O)c(C=O)cc2c1[nH]c1ccccc12 [HEPTAPHYLLINE]	1.61	1.32	92.5
COc1ccc2c(c1)[nH]c1cc(OC)c(C=O)cc12 [LANSINE]	> 200	102	> 200
COc1cc(C=O)cc2c1[nH]c1ccccc12 [MURRAYANINE]	72.2	11.5	> 200
C=CC(C)(C)c1c2c(c(O)c3ccc(=O)oc13)C=CC(C)(C)O2 [NORDENTATIN]	20.6	11.8	56.4
O=Cc1cc(O)c2[nH]c3ccccc3c2c1 [O-DEMETHYLMURRAYANINE]	5.49	19.2	104
COc1c2c(cc3oc(=O)ccc13)OC(C)(C)C=C2 [XANTHOXYLETIN]	133	> 200	> 200
